The list is not random: actives were taken first. Their share in the collection is about 6.4%.
GRIN3A LBD mod = modulators (binders) of human NR3A ligand-binding domain; NR3A LBD differential scanning fluorimetry, Tm shift; 0% = protein alone, 100% = glycine-bound protein; Tm shift relative to glycine control, % at 25 µM; 2.5% of 340,000 active;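 active = melting temperature shift of at least 10% of the positive control shift, at one fixed dose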
MPTP inh = permeability transition pore inhibition. inhibition, % at 10 µM. AID 602449. 1.4% of 360,000 active. isolated mouse mitochondria, Ca2+ swelling absorbance, 30 min;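 active = inhibition of 50% or more, scaled per plate between neutral and stimulator controls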
EBV gp42 inh = EBV gp42 inhibition | Q1HVG2 | inhibition, % (tested at 21.74 µM) | Fluorescence polarization binding assay, mP read-out | 0.42% of 220,000 active; in the data active = inhibition above about 50%
Target sequence (Q1HVG2 whole entry, looked up): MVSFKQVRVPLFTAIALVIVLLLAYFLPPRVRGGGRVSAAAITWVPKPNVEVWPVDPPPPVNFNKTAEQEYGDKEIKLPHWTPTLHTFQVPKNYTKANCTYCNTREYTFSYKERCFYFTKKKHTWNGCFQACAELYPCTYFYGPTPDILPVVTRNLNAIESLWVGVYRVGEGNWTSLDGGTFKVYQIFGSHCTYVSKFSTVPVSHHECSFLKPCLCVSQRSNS
TbMetRS inhib = blocks T. brucei methionyl-tRNA synthetase activity; inhibition, % at 11.9 µM; 0.4% of 360,000 active; AID 624268; purified T. brucei MetRS, ATP depletion, Kinase-Glo luminescence;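 active = inhibition above a per-plate cutoff of the control wells' mean inhibition plus 3 SD, cut at about 5.5% in these data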
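Material: T. brucei methionyl-tRNA synthetase, purified; reagent: substrates ATP, L-methionine and bulk Escherichia coli tRNA; dosing: 11.9 µM single point; timing: 15 min plus 2 h at 25 °C; detection: luminescence of leftover ATP; evaluation: % inhibition; control set: DMSO-only wells as low control; replicates: singlicate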
CHOP inh = blocks CHOP induction under ER stress. CHO-K1 CHOP-promoter luciferase, tunicamycin-induced, 15-18 h. inhibition, % at 10 µM. 3.8% of 220,000 active;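 active = compounds that reduced the stress-induced luciferase reporter signal by more than about 70% of percent inhibition, limit read from the data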
WT yeast gro inh = growth inhibition of WT yeast, mitochondrial fusion screen; 2.1% of 190,000 active; inhibition, % at 10 µM; mitochondrial fusion phenotypic screen, WT strain; in the data active = inhibition above about 58%; tested in S. cerevisiae
Rh123 counter = membrane potential counter-screen of mitochondrial pore inhibitors. shares compounds with MPTP inh. isolated mitochondria, Rhodamine 123 fluorescence. inhibition, % at 10 µM. 78% of 5,000 active; in the data active = inhibition above about 22%
MPTP abs DR = dose response confirmation of mitochondrial permeability transition pore inhibitors; shares compounds with MPTP inh; isolated mitochondria swelling, absorbance; IC50, µM; 58% of 780 active; in the data active = IC50 below about 20 µM
MPTP counter DR = counter-screen for mitochondrial permeability transition pore inhibitors, dose response; shares compounds with MPTP inh; isolated mitochondria counterscreen, fluorescence read-out; IC50, µM; 49% of 780 active; in the data active = IC50 below about 80 µM
Of the large screens only hits and unclear results are named; the others gave an inactive call (follow-up assays come after a bar, where shown).

CC(C)C(=O)Nc1ccc(Sc2ccc(F)cc2)cc1	MPTP inh 52 | Rh123 counter 37
Cc1ccc(-c2cc(N)n(-c3ccc(C)cc3)n2)cc1	none
CC(=O)c1cc(F)c(N2CCN(c3ccc([N+](=O)[O-])cc3F)CC2)cc1C	none
CC(OC(=O)c1cccc(S(=O)(=O)Nc2cccc(C(F)(F)F)c2)c1)C(=O)Nc1ccc2c(c1)OCCO2 (stereo not drawn)	GRIN3A LBD mod 26, MPTP inh 67 | Rh123 counter 69
CCOC(=O)c1ccc(N2CCN(c3ccccc3F)CC2)c(NC(=O)Nc2cccc(OC)c2)c1	GRIN3A LBD mod 11, MPTP inh 78 | Rh123 counter 84
O=C(Cc1ccc(Cl)cc1)Nc1ccncc1	MPTP inh 58 | Rh123 counter inactive | MPTP abs DR inactive | MPTP counter DR 41
CS(=O)(=O)N1CCN(c2ccc(NC(=O)C(c3ccccc3)c3ccccc3)cc2)CC1	none
O=C(Cc1ccc([N+](=O)[O-])cc1)Nc1ccc(Cl)cc1	MPTP inh 68 | Rh123 counter 76
CCOC(=O)CNc1nnc(SCC(=O)OCC)[nH]c1=O	MPTP inh 58 | Rh123 counter inactive | MPTP abs DR inactive | MPTP counter DR inactive
Cn1c(=O)[nH]c(=O)c2c1nc(N1CCCCCC1)n2CCSc1nc2ccccc2o1	none
CCCCCCSc1nc2c(c(=O)[nH]c(=O)n2C)n1C	none
Cc1nc(Oc2ccccc2)c2ccccc2n1	none
CC1CCCCC1N1CN=C(Nc2nc3ccccc3s2)NC1 (stereo not drawn)	MPTP inh 66 | Rh123 counter inactive | MPTP abs DR inactive | MPTP counter DR inactive
CN1c2ccccc2C(O)=C(C(=S)Nc2ccc(F)c(Cl)c2)S1(=O)=O	GRIN3A LBD mod 27, MPTP inh 89 | Rh123 counter 72
Cc1cccc(C(=O)NC(=S)NNC(=O)c2ccccc2Cl)c1	MPTP inh 85, CHOP inh 86 | Rh123 counter inactive
Cc1cccc(Cn2nc(C(C)(C)C)cc2C(=O)Nc2ccc(F)cc2)c1	MPTP inh 83 (no result: WT yeast gro inh) | Rh123 counter 87
COC(=O)C(NC(=O)CCc1nnc2ccc(N3CCC(C)CC3)nn12)C(C)C (stereo not drawn)	none (no result: EBV gp42 inh, CHOP inh, WT yeast gro inh)
S=C(NCCc1ccccc1)Nc1ccc(Br)cc1	GRIN3A LBD mod 33, MPTP inh 98 | Rh123 counter 92
O=C(COc1ccc2ccccc2c1)Nc1cccc(C(=O)Nc2ccccc2C(=O)O)c1	GRIN3A LBD mod 12.1, MPTP inh 79.0 | Rh123 counter 57.0
CCc1ccc(Nc2n[n+](-c3ccccc3)c(-c3ccc(N(CC)CC)cc3)s2)cc1	MPTP inh 96 (no result: EBV gp42 inh, CHOP inh, WT yeast gro inh) | Rh123 counter 114
CCCOC(=O)C1=C(C)NC(=O)NC1c1ccc(Br)s1 (stereo not drawn)	none
Cc1ccc(N2CC(=O)N(NC(=O)CN3CCN(c4ccccc4)CC3)CC2=O)cc1	none (no result: WT yeast gro inh)
Cc1ccc(OCCSCc2nnc(NC(=O)Nc3cccc(Cl)c3)s2)cc1	GRIN3A LBD mod 13.9, MPTP inh 93.2, CHOP inh 82.8 | Rh123 counter 84.7
COc1ccc(CCNC(=O)C2CCCN(Cc3nc(-c4ccccc4C)oc3C)C2)cc1OC (stereo not drawn)	MPTP inh 59 | Rh123 counter inactive | MPTP abs DR 18 | MPTP counter DR 35
O=C(Nc1ccc(Cl)cc1)Nc1ccc2c(c1)N1CCN=C1S2	GRIN3A LBD mod 14, MPTP inh 93 | Rh123 counter 77
CC(C)(C)NC(=O)Nc1ccc(Br)cc1	MPTP inh 58 | Rh123 counter 77
COc1ccc(CCNC(=O)C2CCN(Cc3nc(-c4cccc(Cl)c4)oc3C)CC2)cc1OC	MPTP inh 52 | Rh123 counter inactive | MPTP abs DR 18 | MPTP counter DR 37
Cc1ccc(NC(=O)C2CCN(S(=O)(=O)c3cc([N+](=O)[O-])ccc3Cl)CC2)nc1	MPTP inh 81 (no result: EBV gp42 inh, CHOP inh, WT yeast gro inh) | Rh123 counter 80
Cc1[nH][nH]c(=O)c1C(c1c(C)[nH][nH]c1=O)c1cn(Cc2ccc(F)cc2)c2ccccc12	none
COc1cc(CNCCc2c[nH]c3ccccc23)ccc1OCc1ccc(F)cc1	MPTP inh 70.3, CHOP inh 88.0, WT yeast gro inh 86.2 | Rh123 counter inactive
C=CCN1C(=O)C2(OCCCO2)c2c(C)ccc(C)c21	none (no result: EBV gp42 inh, CHOP inh, WT yeast gro inh)
COc1ccc(CC(CN)c2ccccc2)cc1 (stereo not drawn)	none (no result: EBV gp42 inh, CHOP inh, WT yeast gro inh)
Cc1ccc2c(C)c(C(=O)NCC(C)(C)N3CCOCC3)oc2c1C	none (no result: EBV gp42 inh, CHOP inh, WT yeast gro inh)
CCOC(=O)COc1ccc(S(=O)(=O)NCc2ccco2)cc1	none
O=C(O)Cn1cc(/C=N/NC(=O)c2cc3cc(Br)ccc3o2)c2ccccc21	none (no result: WT yeast gro inh)
O=C(CN1c2cccc3cccc(c23)S1(=O)=O)Nc1ccccc1F	none (no result: EBV gp42 inh, CHOP inh, WT yeast gro inh)
Fc1ccc(NC(=S)Nc2cccnc2)cc1Cl	MPTP inh 101 | Rh123 counter 92
Cc1ccc(S(=O)(=O)Nc2ccc3nc(N)sc3c2)cc1	MPTP inh 85 | Rh123 counter 38
N#CNC(=Nc1cccc(F)c1)SCc1cccc(F)c1	MPTP inh 84 | Rh123 counter 74
Cc1ccc(N/N=C(\C#N)C(=O)c2ccsc2)cc1	MPTP inh 52 (no result: WT yeast gro inh) | Rh123 counter 72
c1ccc(Cn2nnnc2C(c2cccs2)N2CCCCCC2)cc1 (stereo not drawn)	none
COCCNc1nc2nonc2nc1NC(C)c1ccccc1Cl (stereo not drawn)	MPTP inh 75 | Rh123 counter 96
CCCCCCCCCCS(=O)(=O)N/N=C/c1ccc([N+](=O)[O-])cc1	GRIN3A LBD mod 31, MPTP inh 85 | Rh123 counter 62
COc1ccc2c(c1)[nH]c1c(N3CCN(Cc4ccc5c(c4)OCO5)CC3)ncnc12	MPTP inh 88, CHOP inh 75 | Rh123 counter 91
O=C(NCc1ccc(F)cc1)Nc1cccc(Cl)c1	MPTP inh 85 | Rh123 counter 93
CCOC(=O)c1ccc(Oc2cn[nH]c2-c2ccc(O)cc2O)cc1	GRIN3A LBD mod 29, MPTP inh 55 (no result: WT yeast gro inh) | Rh123 counter 26
N#CC1=C(N)N2C(=C(C#N)C13CCCCC3)SC1CCCCC12O (stereo not drawn)	MPTP inh 66 | Rh123 counter 72
O=C1C(=O)c2ccccc2C(O)=C1CC=C(Cl)Cl	none (no result: EBV gp42 inh, CHOP inh, WT yeast gro inh)
Cc1ccc(-c2noc(CCC(=O)Nc3ccc4c(c3)OCO4)n2)cc1	MPTP inh 52.3 | Rh123 counter 26.4
Cc1[nH]nc(N2CCCCC2)c1[N+](=O)[O-]	none
Cc1ccc(N2CC(C(=O)N3CCC(C(=O)Nc4ccc(Br)cc4)CC3)CC2=O)cc1 (stereo not drawn)	none (no result: EBV gp42 inh, CHOP inh, WT yeast gro inh)
CC(C)CNC(=S)N1CCC(c2nc(-c3ccc(F)cc3)no2)CC1	MPTP inh 95 | Rh123 counter 94

Assay outcomes from PubChem.
